Activity calls are given as the source filed them. The rule behind the calls is not given here.
Columns and labels:
[1] = (§1) Inhibition of TNF-induced NF-kappaB-mediated IL6 promoter expression in mouse L929sA cells by luciferase reporter gene assay; assay type: cell-based
Outline: (§2)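 Stably transfected mouse L929sA cells carrying p(IL-6κB)350hu.IL6P-luc+ (NFκB-responsive elements in front of a minimal IL-6 promoter), pretreated 1 h with compound over a concentration range, then given 2000 IU/ml TNF for 6 h. Luciferase in lysates was normalized to co-expressed β-galactosidase (chemiluminescent) and protein.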

[2] = target: T1, Inhibitor of nuclear factor kappa-B kinase subunit beta (Mus musculus) (UniProt O88351); assay: Induction of IKK-beta-hyperphosphorylation in TNF-stimulated mouse L929sA cells at 2.8 ug/ml by Western blot
T1 sequence (whole entry): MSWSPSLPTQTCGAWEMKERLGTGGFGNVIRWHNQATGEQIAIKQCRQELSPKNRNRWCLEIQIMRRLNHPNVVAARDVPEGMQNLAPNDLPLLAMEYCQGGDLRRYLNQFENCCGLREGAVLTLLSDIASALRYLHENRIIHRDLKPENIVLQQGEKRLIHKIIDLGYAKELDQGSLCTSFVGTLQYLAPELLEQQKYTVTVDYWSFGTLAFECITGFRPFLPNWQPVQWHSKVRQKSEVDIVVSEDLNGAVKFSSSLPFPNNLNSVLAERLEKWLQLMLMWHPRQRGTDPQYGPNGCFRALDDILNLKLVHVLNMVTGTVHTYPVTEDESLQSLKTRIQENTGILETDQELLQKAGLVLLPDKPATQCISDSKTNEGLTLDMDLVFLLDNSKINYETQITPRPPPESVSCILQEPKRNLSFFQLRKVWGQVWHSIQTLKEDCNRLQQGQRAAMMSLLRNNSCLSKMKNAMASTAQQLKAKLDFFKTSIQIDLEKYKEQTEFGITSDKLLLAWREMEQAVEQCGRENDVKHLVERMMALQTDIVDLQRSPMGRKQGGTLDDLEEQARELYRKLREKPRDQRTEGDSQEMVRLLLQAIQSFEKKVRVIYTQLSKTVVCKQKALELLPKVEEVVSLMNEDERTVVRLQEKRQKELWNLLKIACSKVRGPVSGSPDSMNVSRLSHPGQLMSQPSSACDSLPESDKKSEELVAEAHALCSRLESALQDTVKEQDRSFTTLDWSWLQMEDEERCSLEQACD

[3] = target: T1, Inhibitor of nuclear factor kappa-B kinase subunit beta (Mus musculus); assay: Induction of IKK-beta-mediated IkappaBalpha degradation in TNF-stimulated mouse L929sA cells at 2.8 ug/ml by Western blot
[4] = tested on: Mus musculus; assay: Antiinflammatory activity against ip dosed zymosan-induced C57BL/6J mouse inflamed paw model assessed as effect on paw swelling administered 30 mins before zymosan challenge; assay type: functional, organism-based
Outline: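 Male/female not stated; 8-week-old C57BL/6J mice, 10 per group. 60 µl ip of 0.5 mg/mouse in Me2SO (vehicle group: Me2SO alone; DEX 150 µg/mouse as comparator), then 30 min later zymosan (15 mg/ml in PBS) sc into right footpad, left footpad uninjected. Thickness of both footpads measured by caliper at 6, 12, 24 and 48 h; read-out is injected minus non-injected difference.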

[5] = tested on: Mus musculus; assay: Reduction of IL6 protein level in ip dosed zymosan-induced C57BL/6J mouse inflamed paw model measured 6 hrs after zymosan challenge; assay type: functional, organism-based
Outline: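 Mice (six per group) pretreated ip with 0.5 mg/mouse in Me2SO, DEX 150 µg/mouse or Me2SO 60 µl/mouse, 30 min before footpad zymosan. Blood drawn by retro-orbital sinus puncture under isoflurane 6 h after zymosan; IL-6 quantified by 7TD1 cell growth-stimulation bioassay. Groups compared with control by ANOVA, p<0.05 significant.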

[6] = tested on: L929sA; assay: as §1; assay type: cell-based; outline: as §2
[7] = tested on: L929sA; assay: Reversal of inhibition of TNF-induced NFkappaB/DNA binding in mouse L929sA cells at 2.8 ug/ml in presence of 250 uM dithiothreitol by electrophoretic mobility shift assay; assay type: cell-based
Outline: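 L929sA cells co-treated 1 h with 2.8 µg/ml and 250 µM DTT, then 2000 IU/ml TNF for 30 min. Equal protein from total extracts incubated 25 min with a 32P-labeled NFκB-specific oligonucleotide (labeled with [α-32P]dCTP by Klenow) for EMSA.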

[8] = target: T1, Inhibitor of nuclear factor kappa-B kinase subunit beta (Mus musculus); assay: Reversal of induction of IKK-beta-hyperphosphorylation in TNF-stimulated mouse L929sA cells at 2.8 ug/ml in presence of 5 mM dithiothreitol

## CC1=C(CO)C(=O)OC([C@@H](C)C2CCC3C4C(CC[C@@]32C)[C@@]2(C)C(=O)C=CC[C@]2(O)[C@H]2O[C@@H]42)C1 (some centres not stated)
[1]
  IC50: 90 µM
[2]
  Activity: inactive
[3]
  Activity: inactive

## C[C@@H]1C[C@H]2[C@@H]3CCC4=CC(=O)C=C[C@]4(C)[C@@]3(F)[C@@H](O)C[C@]2(C)[C@@]1(O)C(=O)CO
[4]
  Activity: Active
[5]
  Activity: Active

## C=C1C(=O)O[C@@H]2C[C@@H](C)[C@@H]3C=CC(=O)[C@@]3(C)[C@@H](O)[C@H]12 [HELENALIN]
[1]
  IC50: 2.5 µM

## CC1=C(CO)C(=O)O[C@@H]([C@@H](C)[C@H]2CC[C@H]3[C@@H]4C[C@H]5O[C@]56[C@@H](O)C=CC(=O)[C@]6(C)[C@H]4CC[C@]23C)C1 [WITHAFERIN A]
[1]
  IC50: 0.25 µM
[6]
  Efficacy: 95%
[7]
  Activity: Active
[4]
  Activity: Active
[5]
  Activity: Active
[2]
  Activity: Active
[3]
  Activity: Active
[8]
  Activity: Active

## CC1=C(C)C(=O)O[C@@H]([C@](C)(O)[C@H]2CC[C@H]3[C@@H]4[C@@H]5O[C@@H]5[C@@]5(O)CC=CC(=O)[C@]5(C)[C@H]4CC[C@]23C)C1 [WITHANOLIDE A]
[1]
  IC50: 50 µM
[2]
  Activity: inactive
[3]
  Activity: inactive

From ChEMBL document CHEMBL1156424, “Withaferin a strongly elicits IkappaB kinase beta hyperphosphorylation concomitant with potent inhibition of its kinase activity” (J Biol Chem, 2007)
